Experimental data reported in PubChem BioAssay AID588418 (The Scripps Research Institute Molecular Screening Center, 2011).
Calls of active or inactive are those of the source.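 The calls were made as follows: active = IC50 at or below 1000 nM; inactive = IC50 above 1000 nM.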

Target: Protein-arginine deiminase type-4 (Homo sapiens) (UniProt Q9UM07)
Test: PAD4 enzyme inhibition potency, late-stage follow-up, biochemical, BAEE substrate, citrulline absorbance, 7-point 0-10 µM (AID 588418)
Details: recombinant PAD4, BAEE citrulline colorimetric absorbance
Summary of the method: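 Material: Recombinant PAD4 | Quantity: 0.2 µM PAD4 enzyme in the reaction | Signal: Colorimetric citrulline absorbance at 540 nm, diacetyl monoxime/thiosemicarbazide reagent | Incubation: 15 min pre-incubation and 15 min reaction, 37 °C | Medium: Tris-HCl pH 7.6, CaCl2, DTT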

Chain of Protein-arginine deiminase type-4 (Homo sapiens) (Q9UM07 whole entry, looked up): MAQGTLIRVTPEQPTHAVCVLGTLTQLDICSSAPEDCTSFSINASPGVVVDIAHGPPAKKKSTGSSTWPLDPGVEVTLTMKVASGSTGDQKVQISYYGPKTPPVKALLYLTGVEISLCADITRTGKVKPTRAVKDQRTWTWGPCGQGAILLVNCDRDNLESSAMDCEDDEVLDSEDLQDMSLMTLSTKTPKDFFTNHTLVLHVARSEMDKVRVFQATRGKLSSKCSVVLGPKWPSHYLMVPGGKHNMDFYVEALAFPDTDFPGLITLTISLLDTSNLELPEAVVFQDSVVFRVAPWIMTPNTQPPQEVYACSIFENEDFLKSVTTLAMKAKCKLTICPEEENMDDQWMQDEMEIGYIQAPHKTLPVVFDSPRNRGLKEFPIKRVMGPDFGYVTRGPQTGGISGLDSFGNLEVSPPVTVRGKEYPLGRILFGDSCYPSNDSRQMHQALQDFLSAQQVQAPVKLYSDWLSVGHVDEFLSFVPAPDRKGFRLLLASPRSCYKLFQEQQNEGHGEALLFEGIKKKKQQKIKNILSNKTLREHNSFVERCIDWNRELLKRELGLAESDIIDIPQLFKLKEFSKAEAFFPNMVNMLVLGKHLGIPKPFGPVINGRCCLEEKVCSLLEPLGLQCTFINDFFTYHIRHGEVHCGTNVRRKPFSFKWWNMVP

IC50: inactive
Structure (SMILES): COC1=C(N)C(=O)c2ncccc2C1=O
